Assay [1] concerns the target Adenosine receptors; A1 & A3 (Homo sapiens) (UniProt P30542+P0DMS8). Description: Selectivity ratio of Ki for human adenosine A1 receptor to Ki for human adenosine A3 receptor. In outline: (§1)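 Ratios of Ki values from displacement assays in CHO cells (3 h, room temperature). The hA1 Ki ([3H]CCPA) or the hA2A Ki ([3H]NECA) was divided by the hA3 Ki ([3H]HEMADO). Each Ki is a geometric mean of n = 3–6.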

The species named for assay [2] is Homo sapiens. The assay is described as follows: Selectivity ratio of Ki for human adenosine A2A receptor to Ki for human adenosine A3 receptor. In outline: as §1
The target of a further assay is T1, Adenosine receptor A3 (Homo sapiens, UniProt P0DMS8).
T1 sequence (P0DMS8 whole entry): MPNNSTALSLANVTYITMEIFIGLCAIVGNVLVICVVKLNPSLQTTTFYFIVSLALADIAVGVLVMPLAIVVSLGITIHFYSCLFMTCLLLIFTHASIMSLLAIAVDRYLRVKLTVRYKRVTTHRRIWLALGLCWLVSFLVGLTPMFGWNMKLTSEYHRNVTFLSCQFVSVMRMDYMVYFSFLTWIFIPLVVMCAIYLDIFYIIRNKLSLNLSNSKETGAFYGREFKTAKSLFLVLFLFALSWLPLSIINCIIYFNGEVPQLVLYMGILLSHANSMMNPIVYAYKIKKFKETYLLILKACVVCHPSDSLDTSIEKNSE
Description: Displacement of [3H]-HEMADO from human adenosine A3 receptor expressed in CHO cells after 3 hrs by topcount scintillation counting analysis. Format: cell-based. In outline:
(§2)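 Radioligand binding to membranes from CHO cells expressing the human receptor, run for 3 h at room temperature. Radioligands were [3H]CCPA for hA1, [3H]NECA for hA2A and [3H]HEMADO for hA3. Nonspecific binding was defined with 1 mM theophylline (hA1) or 100 µM R-PIA (hA2A, hA3). Bound ligand was separated by GF/B filtration and counted. Ki came from nonlinear fitting of competition curves using Cheng-Prusoff, as geometric means of n = 3–6 with 95% CI.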
Background: Displacement assays read how much labelled ligand stays bound in the presence of the test substance.

A further assay has as its target T2, Adenosine receptor A2b (Homo sapiens, UniProt P29275).
T2 sequence (P29275 whole entry): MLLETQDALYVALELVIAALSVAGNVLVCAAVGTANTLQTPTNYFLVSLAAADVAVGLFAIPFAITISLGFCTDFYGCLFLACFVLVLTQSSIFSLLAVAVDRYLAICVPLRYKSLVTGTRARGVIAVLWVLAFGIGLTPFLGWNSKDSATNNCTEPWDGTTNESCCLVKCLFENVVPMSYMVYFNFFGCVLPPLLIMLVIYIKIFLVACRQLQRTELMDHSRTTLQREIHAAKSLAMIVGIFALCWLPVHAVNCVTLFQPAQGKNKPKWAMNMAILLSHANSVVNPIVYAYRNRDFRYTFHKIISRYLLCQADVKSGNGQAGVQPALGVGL
The assay is described as follows: Antagonist activity at human adenosine A2B receptor expressed in CHO cells assessed as inhibition of NECA-induced adenylyl cyclase activity after 20 mins in presence of [alpha-32P]ATP. Format: functional, cell-based. In outline: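 Membranes from CHO cells transfected with the human A2B receptor were incubated for 20 min with 100 nM NECA, 150,000 cpm [α-32P]ATP and test compound at several concentrations. The incubation mixture contained no EGTA and no NaCl. Ki was derived from concentration-dependent inhibition of NECA-stimulated adenylyl cyclase activity (n = 3–6).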

In a further assay the target is Adenosine receptor A2a (Homo sapiens, UniProt P29274). Description: Displacement of [3H]-NECA from human adenosine A2A receptor expressed in CHO cells after 3 hrs by topcount scintillation counting analysis. Format: cell-based. The gist of the method: as §2
The next assay addresses T3, Adenosine receptor A1 (Homo sapiens, UniProt P30542).
T3 sequence (P30542 whole entry): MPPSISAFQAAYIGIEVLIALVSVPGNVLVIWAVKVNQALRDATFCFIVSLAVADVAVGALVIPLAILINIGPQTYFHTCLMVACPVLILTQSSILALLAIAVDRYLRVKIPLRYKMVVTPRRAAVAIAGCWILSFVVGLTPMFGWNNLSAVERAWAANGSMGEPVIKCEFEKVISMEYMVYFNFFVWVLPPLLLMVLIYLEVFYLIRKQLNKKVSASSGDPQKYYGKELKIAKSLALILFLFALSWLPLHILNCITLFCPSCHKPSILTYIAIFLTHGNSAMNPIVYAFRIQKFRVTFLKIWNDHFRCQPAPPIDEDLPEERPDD
Description: Displacement of [3H]-CCPA from human adenosine A1 receptor expressed in CHO cells after 3 hrs by topcount scintillation counting analysis. The assay is classed as cell-based. The gist of the method:
as §2

The species entered for assay [3] is Homo sapiens. The assay is described as follows: Selectivity ratio of Ki for human adenosine A3 receptor to Ki for human adenosine A2A receptor.

Sequence of Adenosine receptor A2a (P29274 whole entry): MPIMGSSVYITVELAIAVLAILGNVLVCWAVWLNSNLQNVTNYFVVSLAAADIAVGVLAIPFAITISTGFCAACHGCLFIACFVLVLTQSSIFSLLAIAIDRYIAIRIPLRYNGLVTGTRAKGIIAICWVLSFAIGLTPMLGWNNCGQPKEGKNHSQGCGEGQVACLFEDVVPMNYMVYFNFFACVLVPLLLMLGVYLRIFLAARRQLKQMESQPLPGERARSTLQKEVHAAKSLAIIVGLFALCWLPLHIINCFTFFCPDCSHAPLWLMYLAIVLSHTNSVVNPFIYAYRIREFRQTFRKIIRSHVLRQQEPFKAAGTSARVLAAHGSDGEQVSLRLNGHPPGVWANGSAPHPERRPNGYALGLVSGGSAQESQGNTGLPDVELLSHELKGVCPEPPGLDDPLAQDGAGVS

One may read the Ki as a measure of affinity in units of concentration, obtained from inhibition or displacement. `CC(C)(C)Cn1cc2c(Cl)nc(NC(=O)c3ccc(C(F)(F)F)cc3)nc2n1`: the Ratio Ki (in assay [1]; in the assay filed under Homo sapiens [2]) was greater than 15 throughout. The Ki at Adenosine receptor A3 is 6.6 µM; at Adenosine receptor A2b, greater than 20 µM; at Adenosine receptor A2a, greater than 100 µM; at Adenosine receptor A1, greater than 100 µM.

On to `Cc1ccc(C(=O)Nc2nc(Cl)c3cn(CCc4ccccc4)nc3n2)cc1`, for which the Ratio Ki in assay [1] turned out to be 7.2; in the assay listed under Homo sapiens [2] it was 6.6. Moreover, the Ki was 1.5 µM at Adenosine receptor A3, greater than 20 µM on Adenosine receptor A2b, 9.9 µM at Adenosine receptor A2a and 10.8 µM on Adenosine receptor A1.

On to `CC(C)(C)Cn1cc2c(Cl)nc(NC(=O)Cc3ccccc3)nc2n1`, for which the Ratio Ki is 2.9 in assay [1] and 2.1 in the assay filed under Homo sapiens [2]. Also, the Ki on Adenosine receptor A3 was 10.9 µM; on Adenosine receptor A2b, greater than 20 µM; at Adenosine receptor A2a, 23.6 µM; on Adenosine receptor A1 it was 31.9 µM.

With `CCOC(=O)c1nc(NC(=O)c2ccc(C(F)(F)F)cc2)nc2nn(CC(C)(C)C)cc12`, the Ratio Ki (in assay [1]; in the assay filed under Homo sapiens [2]) was greater than 77 in each case. Moreover, the Ki on Adenosine receptor A3 is 1.3 µM; on Adenosine receptor A2b, greater than 20 µM; at Adenosine receptor A2a, greater than 100 µM; on Adenosine receptor A1 it was greater than 100 µM.

`CCOC(=O)c1nc(NC(=O)c2ccc(C)cc2)nc2nn(CC(C)(C)C)cc12`: the Ratio Ki (in assay [1]; in the assay filed under Homo sapiens [2]) was greater than 111 throughout. The Ki on Adenosine receptor A3 is 0.9 µM; on Adenosine receptor A2b it was greater than 20 µM; on Adenosine receptor A2a it was greater than 100 µM; at Adenosine receptor A1 it was greater than 100 µM.

For `Cn1cc2c(Cl)nc(N(C(=O)c3ccccc3)C(=O)c3ccccc3)nc2n1`, the Ratio Ki in assay [1] is greater than 8.4; in the assay listed under Homo sapiens [2], 2.4. In addition, the Ki at Adenosine receptor A3 was 7.1 µM; at Adenosine receptor A2b, greater than 20 µM; on Adenosine receptor A2a it was 17.5 µM; at Adenosine receptor A1, greater than 60 µM.

As for `CC(C)n1cc2c(Cl)nc(NC(=O)c3ccc(F)cc3)nc2n1`, the figures for the Ratio Ki in the assay listed under Homo sapiens [3] and in the assay listed under Homo sapiens [2] were greater than 37 and greater than 0.02, respectively. In addition, the Ki on Adenosine receptor A3 is greater than 60 µM; on Adenosine receptor A2b, greater than 20 µM; on Adenosine receptor A2a it was 1.6 µM; at Adenosine receptor A1, 3.4 µM.

Regarding `CC(C)(C)Cn1cc2c(Cl)nc(N(C(=O)c3ccccc3)C(=O)c3ccccc3)nc2n1`, the Ratio Ki (in assay [1]; in the assay listed under Homo sapiens [2]) was greater than 15.3 throughout. In addition, the Ki is 6.5 µM at Adenosine receptor A3, greater than 20 µM at Adenosine receptor A2b, greater than 100 µM on Adenosine receptor A2a and greater than 100 µM on Adenosine receptor A1.

On to `O=C(Nc1nc(Cl)c2cn(CCc3ccccc3)nc2n1)c1ccc(C(F)(F)F)cc1`, for which the Ratio Ki in assay [1] is greater than 21.4; in the assay listed under Homo sapiens [2] it was 5.8. Besides, the Ki at Adenosine receptor A3 was 2.8 µM; at Adenosine receptor A2b, greater than 20 µM; on Adenosine receptor A2a, 16.4 µM; on Adenosine receptor A1, greater than 60 µM.

`CC(C)(C)Cn1cc2c(Cl)nc(NC(=O)c3ccccc3)nc2n1`: the Ratio Ki came out at 0.3 in assay [1] and 0.1 in the assay filed under Homo sapiens [2]. The inhibitory constant (Ki) was 30.3 µM on Adenosine receptor A3, no less than 10 µM at Adenosine receptor A2b, 3.5 µM on Adenosine receptor A2a and 11 µM at Adenosine receptor A1.

For the molecule `O=C(Nc1nc(Cl)c2cn(CCc3ccccc3)nc2n1)c1ccccc1`, the figures for the Ratio Ki (in assay [1]; in the assay filed under Homo sapiens [2]) were 0.4 and 0.3, respectively. Moreover, the Ki is 8.6 µM at Adenosine receptor A3, greater than 20 µM at Adenosine receptor A2b, 3.1 µM on Adenosine receptor A2a and 3.8 µM on Adenosine receptor A1.

For the molecule `CC(C)n1cc2c(Cl)nc(NC(=O)Cc3ccccc3)nc2n1`, the Ratio Ki in assay [1] came out at 0.07; in the assay filed under Homo sapiens [2], 0.17. Also, the Ki is 27.1 µM on Adenosine receptor A3, greater than 10 µM on Adenosine receptor A2b, 4.7 µM on Adenosine receptor A2a and 1.9 µM at Adenosine receptor A1.

As for `Cn1cc2c(Cl)nc(NC(=O)c3ccc(F)cc3)nc2n1`, the Ratio Ki is greater than 3.1 in assay [1] and 0.6 in the assay filed under Homo sapiens [2]. Besides, the inhibitory constant (Ki) at Adenosine receptor A3 is 31.9 µM; at Adenosine receptor A2b, greater than 20 µM; on Adenosine receptor A2a, 20.5 µM; on Adenosine receptor A1, greater than 100 µM.

These data come from ChEMBL document CHEMBL3112554, “Discovery of simplified N²-substituted pyrazolo[3,4-d]pyrimidine derivatives as novel adenosine receptor antagonists: efficient synthetic approaches, biological evaluations and molecular docking studies” (Bioorg Med Chem, 2014).
